Molecules are shown by their SMILES.

The test system of data set [1] is Hepatitis C virus. The data set can be described thus: Antiviral activity against HCV1b infected in human HuH7 cells assessed as inhibition of viral replication by RT-PCR analysis. The format is functional, organism-based, Hepacivirus hominis. The note with it: genotype 1b, Huh-7. In outline:
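Huh7 cells carrying a subgenomic genotype 1b HCV replicon were treated with compound, and HCV RNA replication was measured. HCV RNA and ribosomal RNA were extracted and amplified together, and cytotoxicity in Huh7 was read at the same time. EC50 and EC90 came from dose–response curves of at least four concentrations, each run in triplicate, and are reported as means.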

The subject of a further data set is PBMC. As to the kind of experiment: Cytotoxicity against human PBMC after 3 days. The format is cell-based. Conditions: 72 h. The procedure, abridged:
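CC50 was measured in human peripheral blood mononuclear (PBM) cells, the human T-cell-derived CEM line, and African green monkey kidney epithelial Vero cells. Dose–response was fitted from at least four concentrations, each run in triplicate and reported as the mean.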

Another data set relates to CCRF-CEM. As to the kind of experiment: Cytotoxicity against human CEM cells after 3 days. In kind it is cell-based. Conditions: 72 h.
The subject of the next data set is Vero. The data set can be described thus: Cytotoxicity against african green monkey Vero cells after 3 days. The format is cell-based. Conditions: chlorocebus sabaeus, 72 h.
For data set [2], the system named is Hepatitis C virus. As to the kind of experiment: Antiviral activity against HCV1b infected in human assessed as reduction of viral RNA level at 10 mg after 24 hrs. The format is functional, Hepacivirus hominis, genotype 1b.
Data set [3] is described as follows: Therapeutic index, ratio of CC50 for human PBMC to EC50 for HCV1b. In outline: (§1)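 The index is CC50/EC50. EC50 came from Huh7 cells carrying a subgenomic genotype 1b HCV replicon, with HCV RNA quantified by extraction and amplification alongside rRNA. CC50 was measured in PBM, CEM or Vero cells. Each dose–response used at least four concentrations in triplicate, and means were reported.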

Data set [4] in a line: Therapeutic index, ratio of CC50 for human CEM cells to EC50 for HCV1b. In kind it is cell-based, CCRF-CEM. In outline:
as §1

The nature of data set [5]: Therapeutic index, ratio of CC50 for african green monkey Vero cells to EC50 for HCV1b. The format is cell-based. The procedure, abridged:
as §1

For `COC(=O)N[C@H](C(=O)N1CCC[C@H]1c1ncc(-c2ccc(-c3ccc(-c4ccc(-c5ccc(-c6cnc([C@@H]7CCCN7C(=O)[C@@H](NC(=O)OC)C(C)C)[nH]6)cc5)cc4)cc3)cc2)[nH]1)C(C)C`, the EC50 (as a rule, the midpoint of the concentration-response curve) in the data set on Hepatitis C virus [1] is 0.24 nM. The EC90 (usually the concentration at which the effect reaches the 90% level) in the data set with Hepatitis C virus [1] stood at 1 nM. For the same molecule, the half-maximal cytotoxic concentration (CC50) in the data set on PBMC, in the data set on CCRF-CEM and in the data set on Vero was over 100 µM throughout.

Consider `COC(=O)N[C@H](C(=O)N1CCC[C@H]1c1ncc(-c2ccc(-c3ccc(-c4cnc([C@@H]5CCCN5C(=O)[C@@H](NC(=O)OC)C(C)C)[nH]4)cc3)cc2)[nH]1)C(C)C`, for which, in the data set with Hepatitis C virus [1], the EC50 was determined as 0.0066 nM and the EC90 was determined as 0.023 nM. For the same molecule, half-maximal cytotoxicity with PBMC (CC50) was put at 19 µM. In addition, the Activity with Hepatitis C virus [2] was over 3 log10IU/ml.

Consider `COC(=O)N[C@H](C(=O)N1CCC[C@H]1c1ncc(-c2ccc(-c3ccc(-c4ccc(-c5cnc([C@@H]6CCCN6C(=O)[C@@H](NC(=O)OC)C(C)C)[nH]5)cc4)s3)cc2)[nH]1)C(C)C`, for which the EC50 in the data set with Hepatitis C virus [1] came out at 0.1 nM. Also, in the data set with Hepatitis C virus [1], the EC90 was determined as 0.3 nM. Moreover, the half-maximal cytotoxic concentration (CC50) (commonly the concentration at which the toxic effect on the cells reaches its halfway point) was 26 µM with PBMC, 12 µM in the data set with CCRF-CEM and over 100 µM with Vero.

For `COC(=O)N[C@H](C(=O)N1CCC[C@H]1c1ncc(-c2ccc(NS(=O)(=O)c3ccc(-c4cnc([C@@H]5CCCN5C(=O)[C@@H](NC(=O)OC)C(C)C)[nH]4)cc3)cc2)[nH]1)C(C)C`, the EC50 in the data set with Hepatitis C virus [1] worked out at 100 nM. In addition, the concentration for an effect of 90% (EC90) in the data set with Hepatitis C virus [1] was over 100 nM. Further, the 50% cytotoxic concentration (CC50) in the data set on PBMC was 15 µM; in the data set on CCRF-CEM, 13 µM; in the data set with Vero it was over 100 µM.

For the molecule `COC(=O)N[C@H](C(=O)N1CCC[C@H]1c1ncc(-c2ccc(-c3cn(-c4ccc(-c5cnc([C@@H]6CCCN6C(=O)[C@@H](NC(=O)OC)C(C)C)[nH]5)cc4)nn3)cc2)[nH]1)C(C)C`, the EC50 with Hepatitis C virus [1] was 0.2 nM. For the same molecule, the 90% effect concentration (EC90) in the data set on Hepatitis C virus [1] came to 0.9 nM. Further, the results for the half-maximal cytotoxic concentration (CC50) in the data set with PBMC, with CCRF-CEM and with Vero were 18 µM, 5 µM and 35 µM, respectively.

As for `COC(=O)N[C@H](C(=O)N1CCC[C@H]1c1ncc(-c2ccc(-c3ccc(-c4cnc([C@@H]5CCCN5C(=O)[C@@H](NC(=O)OC)C(C)C)[nH]4)s3)cc2)[nH]1)C(C)C`, the EC50 in the data set on Hepatitis C virus [1] was found to be 90.6 nM. Besides, in the data set with Hepatitis C virus [1], the concentration for an effect of 90% (EC90) is over 100 nM. The 50% cytotoxic concentration (CC50) with PBMC came out at 93 µM; in the data set on CCRF-CEM, 48 µM; in the data set with Vero it was 99 µM.

As for `COC(=O)N[C@H](C(=O)N1CCC[C@H]1c1ncc(-c2ccc(-c3cnc([C@@H]4CCCN4C(=O)[C@@H](NC(=O)OC)C(C)C)[nH]3)cc2)[nH]1)C(C)C`, the EC50 in the data set with Hepatitis C virus [1] is over 1 nM. The cytotoxic concentration (CC50) in the data set with PBMC, in the data set on CCRF-CEM and in the data set on Vero was over 100 µM each time.

As for `COC(=O)N[C@H](C(=O)N1CCC[C@H]1c1ncc(-c2ccc(Oc3ccc(-c4cnc([C@@H]5CCCN5C(=O)[C@@H](NC(=O)OC)C(C)C)[nH]4)cc3)cc2)[nH]1)C(C)C`, in the data set on Hepatitis C virus [1], the EC50 came out at 30 nM. In the data set on Hepatitis C virus [1], the 90% effect concentration (EC90) is 90 nM. The values for the half-maximal cytotoxic concentration (CC50) with PBMC, in the data set with CCRF-CEM and in the data set on Vero were 16 µM, 16 µM and 19 µM, respectively.

As for `COC(=O)N[C@H](C(=O)N1CCC[C@H]1c1ncc(-c2ccc(-c3ccc(-c4ccc(-c5cnc([C@@H]6CCCN6C(=O)[C@@H](NC(=O)OC)C(C)C)[nH]5)cc4)nc3)cc2)[nH]1)C(C)C`, the half-maximal effective concentration (EC50) in the data set with Hepatitis C virus [1] is 0.026 nM. Further, the concentration for an effect of 90% (EC90) in the data set with Hepatitis C virus [1] turned out to be 0.068 nM. Also, the 50% cytotoxic concentration (CC50) in the data set on PBMC was 3.9 µM; in the data set with CCRF-CEM it was 2.3 µM; with Vero it was 6.5 µM.

For `COC(=O)N[C@H](C(=O)N1CCC[C@H]1c1ncc(-c2ccc(-c3ccc(-c4ccc(-c5cnc([C@@H]6CCCN6C(=O)[C@@H](NC(=O)OC)C(C)C)[nH]5)cn4)cc3)cc2)[nH]1)C(C)C`, the 50% effective concentration (EC50) in the data set with Hepatitis C virus [1] worked out at 0.2 nM. Further, the 90% effect concentration (EC90) with Hepatitis C virus [1] amounted to 0.7 nM. Further, the values for the half-maximal cytotoxic concentration (CC50) in the data set with PBMC, in the data set with CCRF-CEM and in the data set with Vero were 5.5 µM, 31 µM and 29 µM, respectively.

Take `COC(=O)N[C@H](C(=O)N1CCC[C@H]1c1ncc(-c2ccc(-c3cccc(-c4ccc(-c5cnc([C@@H]6CCCN6C(=O)[C@@H](NC(=O)OC)C(C)C)[nH]5)cc4)c3)cc2)[nH]1)C(C)C`: in the data set on Hepatitis C virus [1], the EC50 was determined as 0.8 nM. Also, the EC90 in the data set on Hepatitis C virus [1] was found to be 2.9 nM. The values for the 50% cytotoxic concentration (CC50) in the data set with PBMC, with CCRF-CEM and in the data set on Vero were 18 µM, 3 µM and over 100 µM, respectively.

On to `COC(=O)N[C@H](C(=O)N1CCC[C@H]1c1ncc(-c2ccc(-c3ccc(-c4ccc(-c5cnc([C@@H]6CCCN6C(=O)[C@@H](NC(=O)OC)C(C)C)[nH]5)cc4)cc3)cc2)[nH]1)C(C)C`, for which the EC50 with Hepatitis C virus [1] came out at 0.026 nM. Moreover, the EC90 in the data set with Hepatitis C virus [1] stood at 0.09 nM. For the same molecule, the CC50 in the data set on PBMC, in the data set with CCRF-CEM and in the data set on Vero was over 100 µM throughout. The selectivity ratio in data set [3], in data set [4] and in data set [5] was over 4e+06 throughout.

Source of the values: ChEMBL document CHEMBL2021872, “Synthesis and biological evaluation of new potent and selective HCV NS5A inhibitors” (Bioorg Med Chem Lett, 2012).
